# Tests used:
# [1] = molecular target: Sodium-dependent dopamine transporter (Rattus norvegicus, UniProt P23977); assay: Ability to inhibit high affinity uptake of [3H]DA at Dopamine transporter (DAT) using rat brain striatum; type: tissue-based
# Procedure, shortened: (§1)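 Rat synaptosomal (P2) uptake: striatum for DAT, midbrain for SERT, parietal/occipital cortex for NET, in modified KRH pH 7.4 with nialamide. Drug preincubated 30 min at 4 °C, then 15 min at 37 °C. [3H]amine final ~5 nM (DA, 5-HT) or 9 nM (NE), 5 min uptake, stopped with cold Na-free buffer and filtered. Background from 0 °C tubes. IC50 converted to Ki by Cheng–Prusoff. Mean ± SE, ≥3 experiments.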
# [2] = molecular target: Norepinephrine transporter (Rattus norvegicus, UniProt Q9WTR4); assay: Ability to inhibit high affinity uptake of [3H]NE at Norepinephrine transporter (NET) using rat brain parietal/occipital cortex; type: tissue-based; procedure, shortened: as §1
# Sequence of Norepinephrine transporter (Q9WTR4 whole entry): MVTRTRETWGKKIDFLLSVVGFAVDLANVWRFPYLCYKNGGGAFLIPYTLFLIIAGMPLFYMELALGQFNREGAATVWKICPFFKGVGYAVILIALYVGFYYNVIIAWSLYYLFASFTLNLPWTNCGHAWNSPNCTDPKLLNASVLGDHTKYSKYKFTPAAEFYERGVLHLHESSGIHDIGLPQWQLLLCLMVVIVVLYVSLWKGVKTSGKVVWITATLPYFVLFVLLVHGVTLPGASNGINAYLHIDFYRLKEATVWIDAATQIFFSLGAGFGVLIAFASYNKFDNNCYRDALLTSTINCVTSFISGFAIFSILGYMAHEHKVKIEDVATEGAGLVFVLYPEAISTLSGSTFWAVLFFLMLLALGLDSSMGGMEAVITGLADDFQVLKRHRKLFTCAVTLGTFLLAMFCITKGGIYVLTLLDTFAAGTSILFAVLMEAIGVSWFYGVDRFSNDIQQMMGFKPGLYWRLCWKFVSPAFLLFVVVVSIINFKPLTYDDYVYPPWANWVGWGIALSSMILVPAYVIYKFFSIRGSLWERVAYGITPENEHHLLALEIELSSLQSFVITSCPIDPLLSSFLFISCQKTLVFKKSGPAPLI
# [3] = molecular target: T1, Sodium-dependent serotonin transporter (Rattus norvegicus, UniProt P31652); assay: (§2) Ability to inhibit high affinity uptake of [3H]-5-HT at Serotonin transporter (SERT) using rat midbrain; type: tissue-based; procedure, shortened: as §1
# Target sequence in this assay (P31652 whole entry): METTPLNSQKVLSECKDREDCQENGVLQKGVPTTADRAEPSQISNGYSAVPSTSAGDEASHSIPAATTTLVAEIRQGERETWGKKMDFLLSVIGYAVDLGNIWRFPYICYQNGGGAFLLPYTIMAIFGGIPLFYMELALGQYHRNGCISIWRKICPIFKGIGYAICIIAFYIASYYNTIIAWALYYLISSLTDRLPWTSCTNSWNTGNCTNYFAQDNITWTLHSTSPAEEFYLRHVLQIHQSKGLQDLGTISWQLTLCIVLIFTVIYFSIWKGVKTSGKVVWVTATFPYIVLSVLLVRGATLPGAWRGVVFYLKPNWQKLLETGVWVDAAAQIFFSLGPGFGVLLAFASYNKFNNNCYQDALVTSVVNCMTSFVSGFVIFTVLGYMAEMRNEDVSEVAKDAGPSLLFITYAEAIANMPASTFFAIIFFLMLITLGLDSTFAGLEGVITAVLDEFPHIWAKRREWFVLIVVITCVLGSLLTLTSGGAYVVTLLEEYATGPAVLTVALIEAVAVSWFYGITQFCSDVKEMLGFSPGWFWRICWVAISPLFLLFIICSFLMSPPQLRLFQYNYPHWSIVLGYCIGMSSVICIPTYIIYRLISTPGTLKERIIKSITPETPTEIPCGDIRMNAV
# [4] = molecular target: Monoamine transporters; serotonin & dopamine (Rattus norvegicus) (UniProt P31652+P23977); assay: Ratio of affinity for serotonin transporter to that of dopamine transporter; type: protein assay
# Sequence of Monoamine transporters; serotonin & dopamine (Rattus norvegicus) (P23977 whole entry, looked up): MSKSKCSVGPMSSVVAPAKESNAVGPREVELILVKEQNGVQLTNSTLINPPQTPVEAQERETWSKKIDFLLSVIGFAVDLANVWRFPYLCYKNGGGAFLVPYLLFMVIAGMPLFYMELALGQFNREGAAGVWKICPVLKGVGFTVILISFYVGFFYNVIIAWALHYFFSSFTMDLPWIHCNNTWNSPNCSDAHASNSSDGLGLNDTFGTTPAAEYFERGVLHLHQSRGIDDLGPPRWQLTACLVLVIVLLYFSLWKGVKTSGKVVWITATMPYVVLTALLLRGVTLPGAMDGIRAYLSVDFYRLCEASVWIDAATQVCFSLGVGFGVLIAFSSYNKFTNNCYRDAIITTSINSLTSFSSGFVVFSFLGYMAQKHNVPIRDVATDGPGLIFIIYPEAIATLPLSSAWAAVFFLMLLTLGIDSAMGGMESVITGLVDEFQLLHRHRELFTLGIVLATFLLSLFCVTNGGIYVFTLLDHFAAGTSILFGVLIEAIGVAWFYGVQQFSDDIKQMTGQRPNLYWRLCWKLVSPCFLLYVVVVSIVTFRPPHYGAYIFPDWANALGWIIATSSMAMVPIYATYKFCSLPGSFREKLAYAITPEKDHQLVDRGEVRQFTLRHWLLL
# Sequence of Monoamine transporters; serotonin & dopamine (Rattus norvegicus) (P31652 whole entry, looked up): as the sequence (P31652 whole entry) above
# Procedure, shortened: (§3)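 Ratios of Ki values from rat synaptosomal [3H]amine uptake inhibition at SERT (midbrain), DAT (striatum) and NET (parietal/occipital cortex). Ki came from IC50 via Cheng–Prusoff.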
# [5] = molecular target: Monoamine transporters; Norepinephrine & serotonin (Rattus norvegicus) (UniProt P31652+Q9WTR4); assay: Ratio of affinity for Norepinephrine transporter to that of Serotonin transporter; type: protein assay; procedure, shortened: as §3
# [6] = molecular target: T1, Sodium-dependent serotonin transporter; assay: as §2; type: tissue-based; remark: listed apart in the source
# Procedure, shortened: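 Rat midbrain P2 synaptosomes in ice-cold modified KRH buffer (pH 7.4, with 0.01 mM nialamide). Drug preincubated 30 min at 4 °C, then 15 min at 37 °C. Uptake started with ~5 nM [3H]5-HT (final) and run 5 min. Stopped with cold sodium-free glucosamine buffer and GF/C filtration. IC50 by LIGAND, converted to Ki by Cheng–Prusoff. Mean ± SE of ≥3 experiments.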
# Target sequence in this assay (P31652 whole entry, looked up): as the sequence (P31652 whole entry) above
# Sequence of Sodium-dependent dopamine transporter (P23977 whole entry): as the sequence (P23977 whole entry, looked up) above
SMILES,Ki [1] [nM],Ki [2] [nM],Ki [3] [nM],Ratio [4],Ratio [5],Ki [6] [nM]
CN1CC[C@H](c2ccc(Cl)cc2)[C@@H](CC(=O)O)C1,3010,3810,> 10000,–,–,–
CN1CC[C@H](c2ccc(Cl)cc2)C(C(=O)Oc2ccccc2)C1 (some centres not stated),906,2180,2120,2.3,1,–
CCNC(=O)OC[C@H]1CN(C)CC[C@@H]1c1ccc(Cl)cc1,181,100,854,4.7,0.12,–
COC(=O)CC[C@H]1CN(C)CC[C@@H]1c1ccc(Cl)cc1,68,31,255,3.8,0.12,–
CN1CC[C@H](c2ccc(Cl)cc2)[C@@H](CCC(=O)NC23CC4CC(CC(C4)C2)C3)C1,446,152,585,1.3,0.26,–
CN1CC[C@H](c2ccc(Cl)cc2)[C@@H](C(=O)O)C1,–,–,131000,0.76,2.2,282000
CN1CC[C@H](c2ccc(Cl)cc2)[C@@H](CCCF)C1,43,356,5190,120,0.069,–
C=CCOC[C@H]1CN(C)CC[C@@H]1c1ccc(Cl)cc1,60,20,231,3.9,0.087,–
CC(=O)OC[C@H]1CN(C)CC[C@@H]1c1ccc(Cl)cc1,599,235,901,1.5,0.26,–
CN1CC[C@H](c2ccc(Cl)cc2)[C@@H](CCC(=O)O)C1,1300,425,4540,3.5,0.094,–
CN1CC[C@H](c2ccc(Cl)cc2)[C@@H](C(=O)OCCCCCc2ccccc2)C1,53,382,1790,34,0.21,–
CN1CC[C@H](c2ccc(Cl)cc2)C(C(=O)N(C)C)C1 (some centres not stated),2140,569,18900,8.8,0.03,–
CCC[C@H]1CN(C)CC[C@@H]1c1ccc(Cl)cc1,20,6.5,228,11,0.029,–
CN1CC[C@H](c2ccc(Cl)cc2)[C@@H](CC(=O)NCc2ccccc2)C1,270,107,191,0.71,0.56,–
CN1CC[C@H](c2ccc(Cl)cc2)[C@@H](CCC(=O)Nc2ccccc2)C1,201,56,354,1.8,0.16,–
CN1CC[C@H](c2ccc(Cl)cc2)[C@@H](CC(=O)N(C)C)C1,16,46,1990,125,0.023,–
CN1CC[C@H](c2ccc(Cl)cc2)[C@@H](COC(=O)NC23CC4CC(CC(C4)C2)C3)C1,56,56,37,0.66,1.5,–
CNC(=O)C[C@H]1CN(C)CC[C@@H]1c1ccc(Cl)cc1,–,251,2270,2.5,0.11,–
CN1CC[C@H](c2ccc(Cl)cc2)[C@@H](CC(=O)N(C)Cc2ccccc2)C1,165,32,66,0.4,0.49,–
COC(=O)/C=C/[C@H]1CN(C)CC[C@@H]1c1ccc(Cl)cc1,53,272,501,9.5,0.54,–
CN1CC[C@H](c2ccc(Cl)cc2)[C@@H](COC(=O)c2ccccc2)C1,273,389,296,1.1,1.3,–
CN1CC[C@H](c2ccc(Cl)cc2)[C@@H](CCCO)C1,16,564,2810,175,0.2,–
CCOC(=O)C[C@H]1CN(C)CC[C@@H]1c1ccc(Cl)cc1,79,101,191,2.4,0.53,–
CN1CC[C@H](c2ccc(Cl)cc2)[C@@H](CC(=O)OCCCc2ccccc2)C1,36,48,82,2.3,0.59,–
CN1CC[C@H](c2ccc(Cl)cc2)[C@@H](COC(=O)Nc2ccccc2)C1,91,33,1290,14,0.026,–
CN1CC[C@H](c2ccc(Cl)cc2)C(C(=O)N2CCCC2)C1 (some centres not stated),–,2000,–,–,–,–
CN1CC[C@H](c2ccc(Cl)cc2)[C@@H](C(=O)OC(C)(C)C)C1,318,350,5750,18,0.061,–
CN1CC[C@H](c2ccc(Cl)cc2)[C@@H](CC(=O)NC23CC4CC(CC(C4)C2)C3)C1,706,1080,376,0.53,2.9,–

# Source: ChEMBL document CHEMBL1149196 (J Med Chem, 2004)
